# Screens (PubChem)
# In the library only some 3.5% were active in any assay of this set; here they are far more common.
# ERAP1 inh: blocks human ERAP1 aminopeptidase activity; recombinant ERAP1, Leu-AMC fluorescence, 60 min; actives 0.15% (n = 340,000); inhibition, % at 10.7 µM; Q9NZ08; AID 652197;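 active = mean replicate inhibition of at least 30%, or all replicates individually reaching that 30% level; inactive = mean below 30% and not every replicate reaching it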;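 also: 0% = neutral control wells and 100% = L-leucinethiol positive control wells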
# Wnt bcat act: activators of Wnt/beta-catenin signaling; AID 743398; Wnt/beta-catenin reporter cell assay, activator, plate reader; activation, % at 9.35 µM; actives 1.2% (n = 300,000); in the data active = activation above about 30%, passing the limit was not always enough;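 also: 0% = neutral control wells and 100% = positive control wells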
# MITF TRPM1 HTS: increases MITF-driven TRPM1 promoter luciferase signal; SK-MEL-5 TRPM1-promoter luciferase, 24 h; % of positive control, neutral wells = 0; activation, % at 12.5 µM; actives 0.75% (n = 300,000);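 active = mean activation of at least 80% with every replicate also reaching 80%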;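 also: 0% = neutral control wells and 100% = parthenolide positive control wells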
# Cneo AK release: causes C. neoformans cell lysis. lysis activity, % at 15 µM. AID 651654. adenylate kinase release luminescence, 4 h; normalised: neutral wells 0, clomiphene wells 100. actives 0.2% (n = 360,000);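 active = mean lysis activity across replicates of at least 80%, whatever share of replicates individually reach that level; inactive = mean lysis activity below 80%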
#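 read-out = cell lysis signal | test system = log-phase Cryptococcus neoformans yeast cells | input = cells at 5 × 10^6 per mL | medium = fresh YPD growth medium | signal = luminescent adenylate kinase detection reagent | timing = 4 h at 37 °C static, read 1 h later | dosing = single dose | controls = Clomiphene as positive lysis control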
# esBAF inh: SWI/SNF esBAF complex inhibition | AID 602393 | actives 2% (n = 350,000) | reporter increase, % at 12.5 µM | mouse ES cells, Bmi1-luciferase knock-in reporter, 24 h; 100% = twice the neutral-well signal; in the data active = activation above about 40%;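 also: 0% = median of the plate's neutral control wells and 100% = double that signal; a rise in the Bmi1 reporter signal indicates esBAF inhibition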
# HIV Env fusion: HIV envelope-mediated fusion inhibition; HeLa-JRFL Env/CEM21 cell fusion, luciferase; inhibition, % at 12.3 µM; actives 1.1% (n = 360,000); AID 651610;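 active = mean replicate inhibition score of at least 50 and every replicate individually at or above 50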;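 also: 0% = plate neutral controls and 100% = maraviroc near 300 nM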
# * hit, by the source's call; ? = inconclusive; / = no result shown; ! = not active in a repeat; [ ] = another dose, or the depositor's remark.
SMILES,ERAP1 inh,Wnt bcat act,MITF TRPM1 HTS,Cneo AK release,esBAF inh,HIV Env fusion
C[C@@H]1CN([C@@H](C)CO)C(=O)c2cc(NC(=O)NC3CCCCC3)ccc2O[C@@H](C)CCCCO[C@@H]1CN(C)C(=O)c1ccccc1,0,/,/,-4,-4,7[16.7 µM]
Cc1cc(C2=NNC(=NC3CC3)SC2)c(C)n1-c1ccccc1F,-3,-33,-98,/,/,56*
O=S(=O)(c1cccs1)N1CCCCN2[C@@H](CO)[C@H](c3ccc(C4=CCCC4)cc3)[C@@H]2C1,4,/,/,2,-10,/
COc1ccc2oc(C(=O)OCC(=O)Nc3ccc(C)c(S(=O)(=O)N4CCOCC4)c3)c(C)c2c1,-1,-2,/,-1,79*,?
O=C(COc1ccc(Cl)cc1Br)Nc1ccncc1,-1,11,71,0,79*,-116
C/C(=N/NC(=O)c1ccncc1)c1ccc(NC(=O)c2ccccc2)cc1,-4,3,21,0,10,-23
O=C(NCc1ccccc1)C1Nc2ccc(OC(F)(F)F)cc2C2C=CCC12 (stereo unspecified),/,-5,-10,0,-2,-2
C[C@H](CO)N1C[C@H](C)[C@@H](CN(C)Cc2ccncc2)Oc2ccc(NC(=O)Cc3cn(C)c4ccccc34)cc2CC1=O,-2,/,/,2,3,/
CCCNC(=O)N1CC2(C1)CN(C(=O)c1ccccc1)[C@@H](CO)c1[nH]c3cc(OC)ccc3c12,2,/,/,/,/,/
COc1cccc(C(=O)NC(=S)Nc2ccc(N(C)C)cc2)c1,-1,17,?,4,61*,-39
CCS(=O)(=O)Nc1ccc2c(c1)C(=O)N(C)C[C@H](OC)[C@H](C)CN(CCC(F)(F)F)[C@@H](C)CO2,/,/,/,1,0,12[16.7 µM]
O=C(c1cc(COc2c(F)cccc2F)on1)N1C[C@H]2CC[C@H]1C2,1,34*,71,-2,92*,-63
O=C(c1ccc2c3c(cccc13)CC2)C1CCCN(Cc2cccnc2)C1 (stereo unspecified),/,8,9,-2,2,27
COc1ccc2c(c1OC)C(=O)N1c3ccccc3COC21 (stereo unspecified),/,/,?,0,34,/
Cc1nc(N)sc1C(=O)Nc1ccccc1,/,1,/,-8,19,/
O=C(Nc1ccc(Cl)cc1)N1C[C@H]2[C@@H](c3ccccc31)[C@H](CO)N2C(=O)c1cccnc1,0,/,/,-7,18,/
CCN(CC(=O)Nc1c(F)cccc1F)C(=O)CNC(=O)c1cccs1,1,38*,-11,-1,-4,/
CN1C(=O)c2cc(NS(C)(=O)=O)ccc2OC[C@@H]2O[C@@H](CC(=O)O)CC[C@H]21,-3,/,/,83*,0,/
O=C(c1cc(COc2ccc(F)cc2F)on1)N1C[C@H]2CC[C@H]1C2,1,15,79,-4,46*,-9
COc1cc(/C=C/C2=NNC(=O)CC2)cc(OC)c1OC,1,-12,-44,-1,-8,73*
Cc1cc(N2CCC(C(=O)N3CCN(c4cccc(C)c4C)CC3)CC2)n2ncnc2n1,/,/,-15,8,9,67*
COc1ccc(-c2coc3cc(O[C@@H]4O[C@H](CO)[C@@H](O)[C@H](O)[C@H]4O)ccc3c2=O)cc1,-1,?,57,-7,64*,-121
Cc1cccc(C(=O)Nc2ccc(C(=O)N/N=C/c3ccc4c(c3)OCO4)cc2)c1,1,-2,-10,-5,1,8
CN1C(=O)c2cc(NC(=O)C3CCCCC3)ccc2OC[C@H]2O[C@@H](CC(=O)NCc3ccccc3F)CC[C@H]21,-4,/,/,-1,3,7[16.7 µM]
COC(=O)CNC(c1ccccc1)c1cc(C)ccc1NC(=O)CNC(=O)OCc1ccccc1 (stereo unspecified),/,/,/,1,3,73*
SMILES,ERAP1 inh,Wnt bcat act,MITF TRPM1 HTS,Cneo AK release,esBAF inh,HIV Env fusion
CC(=O)N(C)C[C@H]1Oc2ncc(/C=C/c3ccccc3)cc2C(=O)N([C@H](C)CO)C[C@H]1C,-4,/,/,3,0,1[16.7 µM]
CO[C@H]1CN(C)C(=O)c2cc(NC(=O)C3CC3)ccc2OC[C@@H](C)N(Cc2cccc(F)c2)C[C@@H]1C,2,/,/,-5,0,/
Fc1ccc(-n2nnc(-c3ccccc3)n2)cc1,2,-1,5,-2,1,1
O=C(N/N=C/c1cccc(F)c1)c1ccc(Cl)cc1,1,13,96*,/,69*,-3
CCOC(=O)Cn1cnc2c(sc3nc(C)cc(C)c32)c1=O,-1,38*,/,/,35,-25
Cc1noc(C)c1S(=O)(=O)Nc1ccc2c(c1)C(=O)N([C@@H](C)CO)C[C@H](C)[C@H](CN(C)CC1CCCCC1)OCCCC[C@@H](C)O2,-1,/,/,8,7,-9[16.7 µM]
COC(=O)C[C@@H]1C[C@@H]2c3cc(NC(=O)Nc4ccc(F)cc4)ccc3O[C@@H]2[C@H](CO)O1,/,/,/,-2,6,-14[16.7 µM]
CN1CCN(c2ccc(NC(=O)C(C)(c3ccccc3)c3ccccc3)cc2)CC1,-2,-2,9,5,6,2
Cc1ccc(S(=O)(=O)N2Cc3ccccc3CC2C(=O)Nc2ccc3c(c2)OCO3)cc1 (stereo unspecified),/,/,34,-4,66*,/
COc1ccc(C=NNc2ccc([N+](=O)[O-])cn2)cc1,-3,16,74,0,52*,/
CC=Cc1ccc2n(c1=O)C[C@@H]1[C@@H](CO)[C@H](C(=O)Nc3ccc(-c4ccccc4)cc3)N(C)[C@H]21 (mixture of isomers),2,/,/,39,61*,/
CCOc1ccc(NC(=O)c2ccc(F)cc2F)cc1,-1,41*,93*,0,24,-61
O=C(N/N=C\c1ccc(F)cc1)c1csnn1,/,/,26,3,44*,/
O=C(NC(=O)c1ccccc1)Nc1ccccc1,-6,36*,3,-2,-50,-74
Cc1cc(NC(=O)C(C)SCC(=O)Nc2cc(C(F)(F)F)ccc2N2CCCCC2)no1 (stereo unspecified),1,-2,1,2,2,74*
CC(C)Cc1cc(C(=O)NCc2cccs2)no1,4,?,54,1,65*,-23
Cc1noc(C)c1NC(=O)Nc1ccc2c(c1)C(=O)N([C@H](C)CO)C[C@H](C)[C@@H](CN(C)CC1CC1)OCCCC[C@@H](C)O2,0,/,/,1,4,10[16.7 µM]
CCCNC(=O)Nc1ccc2c(c1)OC[C@@H](C)N(C(C)=O)C[C@@H](C)[C@@H](OC)CN(C)C2=O,-7,/,/,0,-1,6[16.7 µM]
COc1cccc(-c2ccc([C@@H]3[C@@H](CO)N4CCCCN(CC5CCOCC5)C[C@@H]34)cc2)c1,-3,/,/,0,/,/
Cc1ccc([N+](=O)[O-])cc1S(=O)(=O)Nc1cccc(-c2ccc(N3CCOCC3)nn2)c1,-2,14,88*,-1,37,-8
